Measurements collected from several papers.
Each line is one published result; the experiments were not run side by side.
Target: Serine/threonine-protein kinase Sgk1 (SGK1, Homo sapiens, UniProt O00141)
Residues used in one study (O00141 1-431): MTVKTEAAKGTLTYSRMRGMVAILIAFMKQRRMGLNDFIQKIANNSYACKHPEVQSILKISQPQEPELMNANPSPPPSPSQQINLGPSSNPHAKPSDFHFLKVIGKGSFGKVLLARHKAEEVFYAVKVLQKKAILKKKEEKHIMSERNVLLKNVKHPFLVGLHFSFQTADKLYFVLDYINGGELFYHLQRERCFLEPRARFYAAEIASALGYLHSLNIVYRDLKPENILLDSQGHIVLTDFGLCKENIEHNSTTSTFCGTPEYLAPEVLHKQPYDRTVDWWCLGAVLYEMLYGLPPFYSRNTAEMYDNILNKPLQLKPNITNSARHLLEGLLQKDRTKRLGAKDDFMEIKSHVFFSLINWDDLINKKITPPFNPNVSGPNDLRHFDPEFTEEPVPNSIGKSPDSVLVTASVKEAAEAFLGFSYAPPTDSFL

Structure (SMILES) | test | conditions | remaining binding [%]
c1cnn2ncc(-c3ccnc(N4CCC45COC5)n3)c2c1 | binding | 1 µM | 55
CC(=O)Nc1c(C(C)=O)c(=O)n(C)c2nc(-c3ccc(Cl)cc3Cl)c(-c3ccc(Cl)cc3)cc12 | cell-free assay, competition with immobilised ligand | 1 µM | 100
C[C@H]1CCN(c2nccc(-c3cnn4ncccc34)n2)C1 | binding | 1 µM | 68
CS(=O)(=O)c1cc(C2(NC(=O)c3cncc4c3cnn4-c3ccc(F)cc3)CC2)ccn1 | cell-free assay, competition with immobilised ligand | 1 µM | 97
O=C(NCCCN1CCOCC1)c1ccc(Nc2ncc(Cl)c(-c3ccc(Cl)s3)n2)cc1 | binding, competition with immobilised ligand | 1 µM | 5.8
Cc1nc(Cc2cccc(C(F)(F)F)c2)sc1-c1ccc(C(N)=O)nc1 | cell-free assay, competition with immobilised ligand | 1 µM | 100
C[C@@H](c1ccc(-n2cnc3c(N)ncnc32)cc1)N1CCc2nn(C)c(Cc3ccccc3)c2C1=O | binding, competition with immobilised ligand | 0.1 µM | 61
CN(C)C(=O)Cn1cc(-c2nc([C@@](C)(c3ccc(-c4cnc(N)nc4)cc3)C3CC3)no2)cn1 | cell-free assay, competition with immobilised ligand | 1 µM | 91
CN(CCCC(F)(F)F)c1nccc(-c2cnn3ncccc23)n1 | binding | 1 µM | 85
Nc1ncc2c(n1)-c1c([nH]c3ccc(C#CC4CC4)cc13)CCCC2 | binding, competition with immobilised ligand | 1 µM | 88
O=C1NC(c2ccccn2)Sc2ccccc21 (stereo not shown) | cell-free assay, competition with immobilised ligand | 1 µM | 87
FC(F)(F)Oc1cccc(-c2cnc3ccc(-c4ccncc4)nn23)c1 | binding, competition with immobilised ligand | 5 µM | 75
CCCCN(CCCC)C(=O)CN1C[C@@H](c2cc(OC)c3c(c2)OCO3)[C@H](C(=O)O)[C@H]1CC(C)(C)CCC | cell-free assay, competition with immobilised ligand | 1 µM | 77.6
COc1ncc2cc3ccccc3nc2c1C#N | cell-free assay, competition with immobilised ligand | 5 µM | 94
O=C(c1ccc(Nc2nccc(-c3cc4ccccc4s3)n2)cc1)N1CCC(N2CCCC2)CC1 | binding, competition with immobilised ligand | 1 µM | 1.1
CC1CCCN1c1nccc(-c2cnn3ncccc23)n1 (stereo not shown) | binding | 1 µM | 86
O=C(Nc1c[nH]nc1C(=O)NC1CCNCC1)c1cc(F)cc(F)c1 | binding, competition with immobilised ligand | 1 µM | 100
CNCc1ccccc1-c1csc([C@H](C)Nc2nc(C)nc3cc(OC)c(OC)cc23)c1 | cell-free assay, competition with immobilised ligand | 1 µM | 91
N[C@H]1CCN(c2nccc(-c3cnn4ncccc34)n2)C1 | binding | 1 µM | 91
Cc1cnc(Nc2ccc(C(=O)N3CCC(N4CCCC4)CC3)cc2)nc1-c1cc2ccccc2s1 | binding, competition with immobilised ligand | 1 µM | 0.2
CN(C)c1nccc(-c2cnc3ncccn23)n1 | binding | 1 µM | 79
CNC(=O)[C@@H]1CC[C@@H](n2c(-c3ccc4cnccc4c3)nc3ccc(C(=O)NCc4cccc(C(N)=O)c4)cc32)C1 | binding, competition with immobilised ligand | 1 µM | 94
